pEC50, pIC50: −log10 of the molar value. Active and inactive are the calls of the source. The rule behind the calls is not given here.
What was measured:
[1] = target: T1, Transient receptor potential cation channel subfamily V member 1 (Rattus norvegicus, UniProt O35433); experiment: Antagonist activity at rat TRPV1 expressed in CHO cells assessed as inhibition of acid-induced calcium influx; type: functional, cell-based
Summary of the method: (§1)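 CHO cells stably transfected with human or rat TRPV1 were preincubated with compound for 2 min at room temperature. After washout, uptake was read by scintillation counting. IC50 values come from inhibition curves, averaging at least two experiments run in triplicate.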

[2] = target: T2, Transient receptor potential cation channel subfamily V member 1 (Homo sapiens, UniProt Q8NER1); experiment: Agonist activity at TRPV1 expressed in CHO cells; type: functional, cell-based
[3] = target: T1, Transient receptor potential cation channel subfamily V member 1; experiment: Antagonist activity at rat TRPV1 expressed in CHO cells assessed as inhibition of capsaicin-induced calcium influx; type: functional, cell-based
Summary of the method: (§2)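 Human or rat TRPV1-CHO cells were preincubated with compound for 2 min at room temperature in HBSS with 0.1 mg/mL BSA and 1 mM HEPES pH 7.4. Cells were washed and radioactivity counted. IC50 is the mean of at least two experiments, triplicate per concentration, ±SEM.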

[4] = Half life in Sprague-Dawley rat at 2 mg/kg, iv; type: ADME, organism-based; set-up: dose 2 mg/kg, route intravenous; details: in vivo
Summary of the method: (§3)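 Male Sprague-Dawley rats received a single intravenous dose of 2 mg/kg given as a solution in DMSO. Plasma AUC0-∞, clearance, Vss and t1/2 were derived. Values are means of n = 2 animals per study, or of four studies.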

[5] = Tmax in Sprague-Dawley rat at 5 mg/kg, po; type: ADME, organism-based; set-up: dose 5 mg/kg, route oral; details: in vivo
Summary of the method: (§4)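 Sprague-Dawley rats were dosed orally at 5 mg/kg as a suspension in 5% Tween 80 in Oraplus. Cmax, tmax, AUC0-∞ and oral bioavailability were determined. Values are means of n = 2 animals per study, or of five studies.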

[6] = AUC (0-infinity) in Sprague-Dawley rat at 2 mg/kg, iv; type: ADME, organism-based; set-up: time infinity, dose 2 mg/kg, route intravenous; details: plasma; summary of the method: as §3
[7] = Bioavailability in Sprague-Dawley rat at 5 mg/kg, po; type: ADME, organism-based; details: in vivo; summary of the method: as §4
[8] = AUC (0-infinity) in Sprague-Dawley rat at 5 mg/kg, po; type: ADME, organism-based; set-up: time infinity, dose 5 mg/kg, route oral; details: plasma; summary of the method: as §4
[9] = Clearance in Sprague-Dawley rat at 2 mg/kg, iv; type: ADME, organism-based; set-up: dose 2 mg/kg, route intravenous; details: in vivo; summary of the method: as §3
[10] = target: T2, Transient receptor potential cation channel subfamily V member 1; experiment: Antagonist activity at human TRPV1 expressed in CHO cells assessed as inhibition of capsaicin-induced calcium influx; type: functional, cell-based; summary of the method: as §2
[11] = target: T2, Transient receptor potential cation channel subfamily V member 1; experiment: Antagonist activity at human TRPV1 expressed in CHO cells assessed as inhibition of acid-induced calcium influx; type: functional, cell-based; summary of the method: as §1
[12] = Cmax in Sprague-Dawley rat at 5 mg/kg, po; type: ADME, organism-based; set-up: dose 5 mg/kg, route oral; details: in vivo; summary of the method: as §4
[13] = Volume of distribution at steady state in Sprague-Dawley rat at 2 mg/kg, iv; type: ADME, organism-based; set-up: dose 2 mg/kg, route intravenous; details: in vivo, read-out: Vss; summary of the method: as §3
[14] = AUC (0-infinity) in Sprague-Dawley rat at 3 mg/kg, iv; type: ADME, organism-based; set-up: time infinity, dose 3 mg/kg, route intravenous; details: plasma
Rattus norvegicus = experiment: Blockade of capsaicin-induced hypothermic response in Sprague-Dawley rat at 40 mg/kg, po; type: functional, organism-based; set-up: dose 40 mg/kg
Summary of the method: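 Male Sprague-Dawley rats (175–250 g) had core temperature monitored by radiotelemetry, with a 30 min baseline. Compound or vehicle was given by oral gavage in OraPlus/5% Tween-80 (5 mL/kg), at 40 mg/kg p.o., n = 8 per group. After 90 min, capsaicin 10 mg/kg or vehicle was injected intraperitoneally.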

T1 sequence (O35433 whole entry): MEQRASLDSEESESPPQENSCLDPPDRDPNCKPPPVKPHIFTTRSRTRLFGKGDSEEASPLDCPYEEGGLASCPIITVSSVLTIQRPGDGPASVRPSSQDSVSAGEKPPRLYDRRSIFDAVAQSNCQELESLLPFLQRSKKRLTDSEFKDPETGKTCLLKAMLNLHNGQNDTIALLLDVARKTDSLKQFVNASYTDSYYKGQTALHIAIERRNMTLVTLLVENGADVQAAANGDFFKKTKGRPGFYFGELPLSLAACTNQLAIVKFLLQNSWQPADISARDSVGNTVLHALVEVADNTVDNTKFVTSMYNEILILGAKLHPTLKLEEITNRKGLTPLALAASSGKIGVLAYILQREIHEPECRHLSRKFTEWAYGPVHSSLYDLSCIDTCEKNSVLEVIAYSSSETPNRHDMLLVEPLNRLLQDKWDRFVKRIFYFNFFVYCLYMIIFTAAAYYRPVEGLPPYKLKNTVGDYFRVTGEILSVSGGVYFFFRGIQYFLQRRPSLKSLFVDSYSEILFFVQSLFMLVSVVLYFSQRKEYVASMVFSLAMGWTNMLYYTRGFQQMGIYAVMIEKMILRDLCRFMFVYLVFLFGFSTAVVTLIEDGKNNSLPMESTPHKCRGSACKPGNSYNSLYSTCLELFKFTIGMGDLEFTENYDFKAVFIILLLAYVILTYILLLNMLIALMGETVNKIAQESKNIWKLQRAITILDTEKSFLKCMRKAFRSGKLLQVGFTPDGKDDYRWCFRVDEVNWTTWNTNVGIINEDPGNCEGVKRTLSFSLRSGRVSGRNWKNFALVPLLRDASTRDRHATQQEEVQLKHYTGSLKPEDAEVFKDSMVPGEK
T2 sequence (Q8NER1 whole entry): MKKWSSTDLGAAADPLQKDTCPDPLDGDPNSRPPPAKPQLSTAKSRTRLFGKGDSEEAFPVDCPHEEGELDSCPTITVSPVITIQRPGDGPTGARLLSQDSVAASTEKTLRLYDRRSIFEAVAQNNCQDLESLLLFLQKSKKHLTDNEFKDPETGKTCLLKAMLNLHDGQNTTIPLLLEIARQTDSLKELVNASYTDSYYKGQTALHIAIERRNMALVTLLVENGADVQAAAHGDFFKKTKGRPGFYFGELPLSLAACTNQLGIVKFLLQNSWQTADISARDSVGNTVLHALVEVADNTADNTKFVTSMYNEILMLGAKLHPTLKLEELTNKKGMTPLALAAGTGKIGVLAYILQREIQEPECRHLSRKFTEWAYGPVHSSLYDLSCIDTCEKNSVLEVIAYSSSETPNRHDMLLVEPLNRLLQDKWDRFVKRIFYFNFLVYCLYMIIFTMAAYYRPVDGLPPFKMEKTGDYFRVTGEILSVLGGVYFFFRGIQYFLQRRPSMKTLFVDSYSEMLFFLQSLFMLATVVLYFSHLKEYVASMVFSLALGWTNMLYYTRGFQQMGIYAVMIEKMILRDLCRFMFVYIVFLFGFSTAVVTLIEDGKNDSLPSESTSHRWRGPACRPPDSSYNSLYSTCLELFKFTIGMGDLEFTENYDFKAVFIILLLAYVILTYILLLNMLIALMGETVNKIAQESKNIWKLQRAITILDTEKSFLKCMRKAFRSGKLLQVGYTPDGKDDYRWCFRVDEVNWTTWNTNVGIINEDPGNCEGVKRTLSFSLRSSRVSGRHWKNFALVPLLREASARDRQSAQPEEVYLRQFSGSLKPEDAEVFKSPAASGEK

| Structure (SMILES) | pIC50 [1] | pEC50 [2] | pIC50 [3] | also measured |
| --- | --- | --- | --- | --- |
| CC(C)(C)c1ccc(-c2cc(Nc3ccc4c(c3)OCCO4)cnn2)cc1 | < 5.40 | < 5.40 | 6.08 |  |
| FC(F)(F)c1ccc(-c2cc(Nc3ccc4cccnc4c3)ncn2)cc1 | 8.18 | < 5.40 |  | half-life [4]: 1.7 h; Tmax [5]: 5 h; AUC(0-inf) [6]: 320 ng·h/mL; bioavailability [7]: 6%; AUC(0-inf) [8]: 94 ng·h/mL; clearance [9]: 51.7 mL/min/kg; pIC50 [10]: 9.22; pIC50 [11]: 9.52; Cmax [12]: 26 ng/mL; Vd [13]: 3 L/kg |
| CC(C)(C)c1ccc(-c2ccnc(Nc3ccc4c(c3)OCCO4)n2)cc1 | < 5.40 | < 5.40 | < 5.40 |  |
| CC(C)(C)c1ccc(/C=C/C(=O)Nc2ccc3c(c2)OCCO3)cc1 |  | < 5.40 |  | AUC(0-inf) [14]: 680 ng·h/mL |
| FC(F)(F)c1ccc(-c2cc(Nc3ccc4c(c3)OCCO4)ncn2)cc1 | 5.92 | < 5.40 | 6.37 | pIC50 [10]: 6.92; pIC50 [11]: 6.60 |
| CC(C)(C)c1ccc(-c2cc(Nc3ccc4c(c3)OCCO4)ccn2)cc1 | < 5.40 | < 5.40 | < 5.40 |  |
| CC(C)(C)c1ccc(-c2cc(Nc3ccc4c(c3)OCCO4)ncn2)cc1 | 6.17 | < 5.40 | 6.92 | pIC50 [10]: 7.29; pIC50 [11]: 6.57 |
| CC(C)(C)c1ccc(-c2cnnc(Nc3ccc4c(c3)OCCO4)c2)cc1 | < 5.40 | < 5.40 | 6.11 |  |
| CC(C)(C)c1ccc(-c2ccnc(Nc3ccc4c(c3)OCCO4)c2)cc1 | 5.89 | < 5.40 | 6.64 |  |
| CC(C)(C)c1ccc(-c2cccc(Nc3ccc4c(c3)OCCO4)c2)cc1 | < 5.40 | < 5.40 | < 5.40 |  |
| CC(C)(C)c1ccc(-c2nccc(Nc3ccc4c(c3)OCCO4)n2)cc1 | < 5.40 | < 5.40 | < 5.40 |  |
| CC(C)(C)c1ccc(/C=C2\CCCN(c3ccc4c(c3)OCCO4)C2=O)cc1 | < 5.40 | < 5.40 | < 5.40 |  |
| CC(C)(C)c1ccc(-c2cc(Cc3ccc4c(c3)OCCO4)ncn2)cc1 | < 5.40 | < 5.40 | 6.04 |  |
| CC(C)(C)c1ccc(Cc2cccn(-c3ccc4c(c3)OCCO4)c2=O)cc1 | < 5.40 | < 5.40 | < 5.40 |  |
| FC(F)(F)c1ccc(-c2cc(Oc3ccc4cccnc4c3)ncn2)cc1 |  | < 5.40 |  | half-life [4]: 2.8 h; Activity (Rattus norvegicus): Active; Tmax [5]: 1.2 h; AUC(0-inf) [6]: 1590 ng·h/mL; bioavailability [7]: 31%; AUC(0-inf) [8]: 2040 ng·h/mL; pIC50 [10]: 8.43; pIC50 [11]: 8.38; Cmax [12]: 300 ng/mL; Vd [13]: 3 L/kg |
| CC(C)(C)c1ccc(-c2cncc(Nc3ccc4c(c3)OCCO4)c2)cc1 | < 5.40 | < 5.40 | 5.92 |  |
| CC(C)(C)c1ccc(-c2cc(Nc3ccc4cccnc4c3)ncn2)cc1 | 7.66 | < 5.40 | 8.70 | half-life [4]: 1.6 h; Tmax [5]: 0.5 h; AUC(0-inf) [6]: 340 ng·h/mL; bioavailability [7]: 5%; AUC(0-inf) [8]: 79 ng·h/mL; clearance [9]: 48.3 mL/min/kg; pIC50 [10]: 8.72; pIC50 [11]: 8.16; Cmax [12]: 34 ng/mL; Vd [13]: 3.1 L/kg |
| CC(C)(C)c1ccc(-c2ncnc(Nc3ccc4c(c3)OCCO4)n2)cc1 | < 5.40 | < 5.40 | 6.12 |  |
| CN(c1ccc2c(c1)OCCO2)c1cc(-c2ccc(C(C)(C)C)cc2)ncn1 | 5.66 | < 5.40 | < 5.40 |  |
| CC(C)(C)c1ccc(-c2cncc(Nc3ccc4c(c3)OCCO4)n2)cc1 | < 5.40 | < 5.40 | < 5.40 |  |
| CC(C)(C)c1ccc(-c2cccc(Nc3ccc4c(c3)OCCO4)n2)cc1 | < 5.40 | < 5.40 | < 5.40 |  |
| CC(C)(C)c1ccc(-c2cc(Sc3ccc4c(c3)OCCO4)ncn2)cc1 | < 5.40 | < 5.40 | < 5.40 |  |
| CC(C)(C)c1ccc(-c2cc(Oc3ccc4c(c3)OCCO4)ncn2)cc1 | 6.17 | < 5.40 |  |  |
